proCasp3 act – procaspase-3 (human) activation | activation, % at 8.5 µM | 330,000 compounds, 0.11% hits | P42574 | recombinant procaspase-3 D3A, Ac-DEVD-pNA absorbance 405 nm;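 active = activation above the mean of all tested compounds plus 3 SD, cut at about 21% in these data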;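 note: 0% = DMSO alone and 100% = DMSO wells spiked with extra 5 µM PC-3 D3A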
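assay system = Procaspase-3 D3A mutant | signal = absorbance at 405 nm, 0 and 120 min | times = 1 h preincubation plus 2 h reaction at 25 °C | repeats = single replicate | read-out = % activation between DMSO and enzyme-spiked controls | medium = Zinc-free HEPES saline buffer with Triton X-100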
CHT PAM – allosteric activators of human choline transporter CHT; Q9GZV3; CHT-expressing cells, membrane potential dye, choline EC20; active compounds read high; LV-AA mutant CHT in HEK293 cells; B-score at 10 µM; 310,000 compounds, 0.49% hits; AID 488977;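 active = initial fluorescence not abnormally high and integrated response B-score, plate-corrected, over 3 SD above library mean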
Target sequence (Q9GZV3 whole entry, looked up): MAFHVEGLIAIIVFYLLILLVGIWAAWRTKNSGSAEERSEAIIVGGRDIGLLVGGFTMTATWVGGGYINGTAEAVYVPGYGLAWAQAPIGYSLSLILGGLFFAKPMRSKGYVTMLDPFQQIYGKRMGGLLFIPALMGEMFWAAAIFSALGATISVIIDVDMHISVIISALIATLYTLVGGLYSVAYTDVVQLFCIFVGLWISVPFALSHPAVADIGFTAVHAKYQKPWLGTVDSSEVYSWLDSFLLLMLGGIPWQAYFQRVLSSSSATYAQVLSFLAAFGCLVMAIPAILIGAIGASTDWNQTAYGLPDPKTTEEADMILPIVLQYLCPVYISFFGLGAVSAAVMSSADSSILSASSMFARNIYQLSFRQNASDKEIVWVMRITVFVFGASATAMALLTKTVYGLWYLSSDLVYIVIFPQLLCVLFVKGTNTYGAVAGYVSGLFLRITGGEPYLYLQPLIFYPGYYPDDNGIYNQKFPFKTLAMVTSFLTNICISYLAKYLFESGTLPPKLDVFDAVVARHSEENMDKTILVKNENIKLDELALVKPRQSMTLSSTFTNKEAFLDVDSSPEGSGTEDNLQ
CHT block – human CHT choline transport inhibition | CHT-expressing cells, membrane potential dye, choline response; active compounds read low | 310,000 compounds, 0.86% hits | Q9GZV3 | B-score at 10 µM;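 active = B-score over 3 SD under the library average, and starting fluorescence ratio not unusually high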;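 note: choline stimulus applied at its EC90 after an EC20 pre-addition; B-score computed on integrated fluorescence ratio after choline addition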
proCasp7 act – counter-screen: procaspase-7 (human) activation; P55210; recombinant procaspase-7, Ac-DEVD-pNA absorbance 405 nm; D23A/D198A/D206A triple mutant, cannot self-cleave; scale: DMSO 0, 5 µM enzyme 100; activation, % at 8.5 µM; 330,000 compounds, 0.093% hits;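 active = percent activation above the screen-wide mean plus 3 SD, cut at about 25% in these data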
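Assay system: Uncleavable procaspase-7 mutant enzyme; Input: 2 µM procaspase-7 mutant as dispensed; Also added: DEVD-pNA substrate; Medium: Zinc-free HEPES pH 7.4 with 300 mM NaCl, 0.01% Triton X-100; Timing: 1 h compound preincubation, 2 h substrate cleavage, 25 °C; Measured by: Epi-absorbance of released pNA at 405 nm, two timepoints.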
CHT activ conf – human CHT activation, confirmatory screen; shares compounds with CHT PAM; CHT-expressing cells, membrane potential dye fluorescence (FDSS); % of choline EC20–EC90 response window; HEK293 expressing CHT LV-AA mutant; choline added at its EC20; activation, % at 10 µM; 2,500 compounds, 91% hits; AID 504833;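 active = primary screen active, with duplicate mean activation above negative control mean plus 3 SD, cut at about 11% in these data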
HEK293 MP dye – CHT activator counter-screen hit in parental HEK293 cells; shares compounds with CHT PAM; membrane potential dye fluorescence (FDSS); measured after EC20 choline addition; ratio readout change at 10 µM, hits read low; 2,500 compounds, 62% hits;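 active = duplicate-averaged ratio beyond 3 SD from buffer wells, up or down, though filed actives are nearly all decreases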
* hit, by the source's call; i = inactive; · = not tested or not shown. This is a sample that favours compounds with a hit; in the whole collection about 1.3% have one here.

SMILES | proCasp3 act | CHT PAM | CHT block | proCasp7 act | CHT activ conf | HEK293 MP dye
CN1c2ccccc2C(=O)NC1c1ccc(Cl)cc1 (stereo unspecified) | 3.3 | i | i | 3.3 | · | ·
COc1cccc2c3c(c(C)nc12)CC(C)O3 (stereo unspecified) | 3.3 | 9.94* | i | -6.1 | 52.8* | -69.5*
CCC1CCc2sc(C(=O)NCC(c3ccc(OC)cc3)N3CCCC3)cc2C1 (stereo unspecified) | 1.3 | i | i | 5.7 | 22.1* | i
N#Cc1cc2c(=O)n3ccccc3nc2n(Cc2cccnc2)c1=O | -9.6 | 6.94* | i | -4.1 | 48.0* | -44*
NC1CCN(c2c(F)cc3c(=O)c(C(=O)O)cn(C4CC4)c3c2Cl)C1 (stereo unspecified) | -4.9 | i | i | 6.4 | 18.3* | -48*
c1ccc2c(c1)OC(CCCN1CCCCC1)c1ccccc1S2 (stereo unspecified) | -5.3 | i | i | -6.6 | · | ·
CC(C)CCCN1C(Nc2ccccc2)=NC[C@@H]1Cc1ccccc1 | 10.2 | i | i | 4.6 | · | ·
CCOc1ccc(C(=O)C[n+]2ccc(C(=O)NCCO)cc2)cc1 | -1.3 | i | i | -8.4 | · | ·
O=C(COC(=O)CCC1CCCC1)Nc1ccc(F)cc1Cl | 7.4 | · | · | -16.6 | · | ·
C[C@H]1CN(S(=O)(=O)c2c(F)cccc2F)CCN1S(=O)(=O)c1ccc2c(c1)OCCO2 | 5.1 | · | · | 3.2 | · | ·
CN(C)CCNc1ncnc2ccccc12 | 8.7 | i | i | 8.6 | 18.3* | -52.5*
O=C(Nc1cc(Cl)cc(Cl)c1)c1cnn2cccnc12 | 5.4 | i | i | 11.1 | · | ·
COc1ccccc1NC(=O)CC(c1ccc(F)cc1)c1ccco1 (stereo unspecified) | 2.8 | i | i | 1.9 | 23.7* | i
COc1ccc(CC(=O)NNC(=O)c2ccc(Br)o2)cc1 | 6.0 | i | i | 6.0 | · | ·
CC(=O)c1ccc(S(=O)(=O)NCC(=O)Nc2nc3ccccc3[nH]2)cc1 | -6.2 | · | · | 2.1 | · | ·
CCc1nnc(NC(=O)CSc2nnc3nc(C)cc(C)n23)s1 | 2.4 | 8.54* | i | 8.8 | 51.6* | -60.7*
CCCCN(C)CCNC(=O)c1nn(-c2ccc(OC)cc2)c(=O)c2c1c1ccccc1n2C | 5.4 | i | i | 1.1 | 28.7* | -31.4*
O=C1c2ccccc2C(=O)N1CCCCSc1nc2ccccc2c(=O)n1CCCN1CCOCC1 | -2.8 | i | i | 0.7 | 34.9* | i
COc1ccc2c(=O)cc(-c3cccnc3)oc2c1OC | 3.6 | 7.64* | i | -0.8 | 79.4* | -72.3*
CN1CCN(C(=O)CCCN2C(=O)/C(=C/c3ccc(Cl)cc3)SC2=S)CC1 | -7.1 | · | · | -18.6 | · | ·
Cc1ccc(C(c2nnnn2C2CCCCC2)N(C)C2CCCCC2)cc1 (stereo unspecified) | 1.5 | i | i | 8.0 | 6.3 | i
O=C(CN1C(=O)NC2NC(=O)NC21)N/N=C/c1ccccc1O (stereo unspecified) | 3.5 | i | i | 12.2 | · | ·
c1ccc(-c2cccc(-c3ccccn3)n2)nc1 | 0.2 | i | i | 5.8 | 14.1* | -46.6*
O=S(Cc1ccccc1)CC(O)(c1ccc(Cl)cc1)c1ccc(Cl)cc1 (stereo unspecified) | 10.5 | i | i | 10.8 | · | ·
NNC(=O)c1ccc(COCC(F)(F)F)cc1 | 0.1 | i | i | 7.3 | -5.6 | i
COc1ccccc1NC(=O)CNC(c1ccccc1)c1ccccc1 | -4.9 | 7.47* | i | -2.3 | 44.2* | i
Cc1ccc(C)c(CSc2nnc(-c3cccs3)n2Cc2ccco2)c1 | -1.0 | 7.14* | i | 15.7 | 60.2* | i
NC(N)=NC(=O)c1nc(Cl)c(N2CCCCCC2)nc1N | 2.4 | i | i | -2.2 | 41.9* | -21.9*
COc1ccc(CCC(=O)N2CCN(C(=O)c3ccccc3)CC2)cc1 | 8.3 | i | i | 19.6 | · | ·
